Paper PMC2910749 (Chembiochem : a European journal of chemical biology, 2008)
Where a chain is given by its changes, count along the chain named.

Columns and labels:
[1] = target: almond β-Glc; assay: Glycosidase specificity: almond β-glucosidase inhibition; type: biochemical; conditions: for IC50: pNPGlc (1.6 mM)
[2] = target: T1, human Hex (Homo sapiens, UniProt P07686); assay: Glycosidase specificity: Hex inhibition; type: biochemical
T1 sequence (P07686 122-556): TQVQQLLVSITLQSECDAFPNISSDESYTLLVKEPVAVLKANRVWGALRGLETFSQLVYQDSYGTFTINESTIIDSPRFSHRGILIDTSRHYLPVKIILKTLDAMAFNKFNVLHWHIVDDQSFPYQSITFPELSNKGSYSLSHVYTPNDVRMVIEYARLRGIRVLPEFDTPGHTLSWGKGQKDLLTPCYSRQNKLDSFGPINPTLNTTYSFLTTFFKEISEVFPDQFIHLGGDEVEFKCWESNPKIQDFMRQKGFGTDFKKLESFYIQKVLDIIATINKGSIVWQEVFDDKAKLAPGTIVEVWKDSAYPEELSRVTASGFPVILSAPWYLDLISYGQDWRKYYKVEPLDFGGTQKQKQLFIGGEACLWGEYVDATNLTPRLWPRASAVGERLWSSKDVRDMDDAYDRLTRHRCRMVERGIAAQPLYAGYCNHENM

[3] = tested on: GD patient fibroblasts; assay: Toxicity in treated GD patient fibroblasts; type: cell-based, human; conditions: for effect on Hex activity (indicator of toxicity): N370S/N370S cells, five days, at concentrations that increase GCase; for concentrations showing signs of toxicity: parallel decrease in intracellular GCase and Hex activities, N370S/N370S
How it was run: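 N370S/N370S patient fibroblasts at about 50% confluence given fresh α-MEM-FBS with test compound over a concentration range (DMSO stock, 1:100) and grown 5 days at 37 °C, in triplicate. Lysates in Triton X-100/TdC in CP pH 5.5 were split: GCase with MUGlc and lysosomal Hex with MUG as a toxicity control. Endpoint stopped at pH 10.5, ex 365/em 450 nm. Activities relative to DMSO-only cells; SD of n=3.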

[4] = target: T2, lysosomal GCase in N370S/N370S GD cells (Homo sapiens, UniProt P04062, N409S); assay: Lysosome-enriched fraction; type: cell-based; conditions: 12.5 μM, five days
T2 sequence (P04062 40-536 N409S): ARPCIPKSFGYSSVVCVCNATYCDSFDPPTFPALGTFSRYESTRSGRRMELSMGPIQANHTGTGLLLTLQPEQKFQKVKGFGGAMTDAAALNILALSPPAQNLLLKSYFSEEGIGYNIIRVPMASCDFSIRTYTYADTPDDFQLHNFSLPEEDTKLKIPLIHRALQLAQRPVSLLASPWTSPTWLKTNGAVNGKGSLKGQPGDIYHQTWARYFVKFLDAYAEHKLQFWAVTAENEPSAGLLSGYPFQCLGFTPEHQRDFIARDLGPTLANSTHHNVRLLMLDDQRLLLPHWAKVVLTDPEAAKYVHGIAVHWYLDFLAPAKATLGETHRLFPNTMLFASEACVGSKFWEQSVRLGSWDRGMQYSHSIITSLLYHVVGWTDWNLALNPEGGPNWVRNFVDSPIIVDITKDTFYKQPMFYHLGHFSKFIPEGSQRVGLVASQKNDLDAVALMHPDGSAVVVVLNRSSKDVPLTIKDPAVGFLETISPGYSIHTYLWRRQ
How it was run: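 N370S/N370S GD fibroblasts treated for five days with test compound (12.5 μM) or 0.1% DMSO. Labelled with iron-dextran colloid and lysosomes enriched by magnetic chromatography. Lysosomal GCase monitored with MUGlc. Fractions (1 μg) run on 10% SDS-PAGE and transferred to nitrocellulose. Probed with rabbit polyclonal anti-human GCase or mouse monoclonal Lamp-2 and developed by chemiluminescence.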

[5] = target: T3, human β-Gal (Homo sapiens, UniProt P16278); assay: Glycosidase specificity: β-Gal inhibition; type: biochemical
T3 sequence (P16278 29-677): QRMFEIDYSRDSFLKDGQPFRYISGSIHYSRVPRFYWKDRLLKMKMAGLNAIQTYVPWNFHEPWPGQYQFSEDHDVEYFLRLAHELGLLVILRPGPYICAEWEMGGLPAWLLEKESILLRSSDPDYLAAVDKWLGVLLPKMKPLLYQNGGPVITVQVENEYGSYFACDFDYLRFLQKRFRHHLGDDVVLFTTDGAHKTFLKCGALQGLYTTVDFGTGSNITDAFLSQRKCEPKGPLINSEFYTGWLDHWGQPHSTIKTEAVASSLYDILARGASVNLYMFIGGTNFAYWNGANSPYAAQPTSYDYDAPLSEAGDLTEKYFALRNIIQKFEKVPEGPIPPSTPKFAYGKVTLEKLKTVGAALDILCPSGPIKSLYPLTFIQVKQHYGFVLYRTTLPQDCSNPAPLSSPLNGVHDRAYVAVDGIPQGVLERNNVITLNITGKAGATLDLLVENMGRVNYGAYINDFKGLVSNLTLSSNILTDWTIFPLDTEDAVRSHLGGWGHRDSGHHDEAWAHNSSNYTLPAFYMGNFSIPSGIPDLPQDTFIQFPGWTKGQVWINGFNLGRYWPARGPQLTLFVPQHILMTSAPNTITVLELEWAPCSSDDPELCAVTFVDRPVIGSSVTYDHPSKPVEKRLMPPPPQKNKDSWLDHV

[6] = target: T4, GCase (Homo sapiens, UniProt P04062, R534H); assay: Hydrogen/deuterium exchange mass spectrometry of GCase with ligand; type: binding; conditions: 59-fold molar excess of ligand, 26 peptides
T4 sequence (P04062 40-536 R534H): T2 sequence (P04062 40-536 N409S) with S370N, R495H

[7] = target: T5, human β-GCase (Homo sapiens, UniProt P04062, R534H); assay: GCase inhibition, colourimetric substrate pNPGlc; type: biochemical; conditions: IC50 for GCase (rounded, text), substrate not stated at place
T5 sequence (P04062 40-536 R534H): T2 sequence (P04062 40-536 N409S) with S370N, R495H

Structure (SMILES)	IC50 for almond β-glucosidase increased relative to human GCase [1] [fold]	IC50 [1] [µM]	inhibition of Hex [2]	effect on Hex activity (indicator of toxicity) [3]	concentrations showing signs of toxicity [3]	increase of GCase levels in lysosomes [4]	IC50 [5] [µM]	number of GCase peptides (regions) perturbed in H/D-Ex [6]	IC50 [7] [µM]	inhibition of almond enzyme [1]	inhibition of β-Gal [5]
Cc1ccc(Sc2cccc3nc(N)nc(N)c23)cc1 [compound 1, 5-((4-methylphenyl)thio)quinazoline-2,4-diamine]	24	190	did not inhibit	did not affect the activity of Hex	greater than 30 μM	more than twofold	570	6/26			
O=C(Nc1ccncc1)c1ccc(Oc2cc(Cl)cc(Cl)c2)o1 [compound 2, 5-(3,5-dichlorophenoxy)-N-(4-pyridinyl)-2-furamide]		> 1150	no inhibition	did not affect the activity of Hex	greater than 30 μM	more than twofold	> 1150	1/26	5	virtually non-inhibitory	no inhibition
